Experimental data: ChEMBL document CHEMBL4480417, “Methylsulfonylated Polyketides Produced by Neosartorya udagawae HDN13-313 via Exogenous Addition of Small Molecules” (J Nat Prod, 2019)
Calls of active or inactive are those of the source. The calls are words filed in the database; no cut-off is given here.

Experiments:
[1] = test system: K562; experiment: Cytotoxicity against human K562 cells at 30 uM after 72 hrs by MTT assay; format: cell-based; conditions: k562, 72 h
[2] = test system: HL-60; experiment: Cytotoxicity against human HL60 cells at 30 uM after 72 hrs by MTT assay; format: cell-based; conditions: hl-60, 72 h
[3] = test system: HCT-116; experiment: Cytotoxicity against human HCT116 cells at 30 uM after 72 hrs by MTT assay; format: cell-based; conditions: hct-116, 72 h
[4] = test system: HepG2; experiment: Lipid lowering activity in human HepG2 cells assessed as reduction in oleic acid-induced lipid accumulation at 10 uM after 24 hrs by oil red O staining based spectrophotometric method; format: functional, cell-based
Outline: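 HepG2 cells in log phase seeded at 1.2 × 10^4 cells/well, grown 12 h to 70–80% confluence, then serum-starved 12 h in serum-free DMEM. Oleic acid added (final 80 μM) with test agent or simvastatin (final 10 μM), 24 h. Blank: DMEM only; OA alone as negative control. Cells fixed in 4% paraformaldehyde, rinsed with 60% 2-propanol, stained with 0.3% Oil Red O for 1 h, dye dissolved in DMSO, OD 358 nm; ≥3 experiments, mean ± SEM.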

[5] = test system: HeLa; experiment: Cytotoxicity against human HeLa cells at 30 uM after 72 hrs by MTT assay; format: cell-based

**Q.** What does the source list for `COc1cc(S(C)(=O)=O)cc2c(=O)oc3cc(CO)cc(O)c3c(=O)c12`?
**A.** Activity [1]: Non-Toxic; Activity [2]: Non-Toxic; Activity [3]: Non-Toxic; Activity [4]: Active; Activity [5]: Non-Toxic

**Q.** What does the source list for `COc1c(O)c(O)c(C)c(S(C)(=O)=O)c1O`?
**A.** Activity [1]: Non-Toxic; Activity [2]: Non-Toxic; Activity [3]: Non-Toxic; Activity [5]: Non-Toxic

**Q.** With `COc1c(O)ccc2c(=O)oc3cc(CO)cc(O)c3c(=O)c12` as the compound, how does the Activity [1] read?
**A.** Non-Toxic

**Q.** And the Activity [2]?
**A.** Non-Toxic

**Q.** What about the Activity [3] of the same compound?
**A.** Non-Toxic

**Q.** And the Activity [5]?
**A.** Non-Toxic

**Q.** For `CCC(C)(C)C(=O)O[C@H]1C[C@@H](C)C=C2C=C[C@H](C)[C@H](CC[C@@H]3C[C@@H](O)CC(=O)O3)[C@H]21`, which Activity [4] is on record?
**A.** Active
